Measurements as given in ChEMBL document CHEMBL1130414, “Muscarinic analgesics with potent and selective effects on the gastrointestinal tract: potential application for the treatment of irritable bowel syndrome” (J Med Chem, 1997).

Experiments:
Mustela putorius furo [1] = assay: Intravenous effective dose required to produce a 1 mV increase in transmural potential difference in ferrets (GI side effect); type: functional
How it was run: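 Anesthetized male ferrets (800–1200 g), fasted 24 h before surgery, dosed iv. Transmural potential difference across jejunal wall measured with calomel half-cells and salt bridges (one in luminal fluid, other via wick electrode in serosal fluid) to an electrometer. Value is dose giving >1 mV rise in potential difference; each animal its own control.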

Mustela putorius furo [2] = assay: Minimum intravenous effective dose required to inhibit jejunal motility in ferrets; type: functional
How it was run: (§1)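 Anesthetized male ferrets (800–1200 g), fasted 24 h before surgery, dosed iv. Spontaneous jejunal motility recorded manometrically via catheters inserted into jejunum. Value is minimum effective (threshold) dose inhibiting motility; each animal its own control; number of determinations recorded, SEM given when replicates differed.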

[3] = target: Muscarinic acetylcholine receptor; assay: Binding affinity against Muscarinic acetylcholine receptors using [3H]oxotremorine-M as radioligand in rat cortex
How it was run: (§2)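 Rat cortex radioligand displacement with [³H]oxotremorine-M, which labels the agonist conformational state of muscarinic receptors without subtype selectivity. Affinity is reported as Ki (nM) ± SEM.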

Mus musculus = assay: Analgesic activity measured using mouse writhing antinociceptive assay after subcutaneous administration; type: functional; details: sc
How it was run: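 Male Cr1:CF1 mice, groups of 5–10, given vehicle or compound sc; 25 min later 0.5% acetic acid ip. Writhes per mouse counted in individual chambers 5–10 min after acid (30–35 min post-dose), expressed as mean writhes over 5 min. ED50 from linear regression.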

Mustela putorius furo [4] = assay: Minimum intravenous effective dose required to inhibit spontaneous motility in ferrets; type: functional; how it was run: as §1
[5] = target: Muscarinic acetylcholine receptor; assay: Binding affinity against Muscarinic acetylcholine receptor using [3H]oxotremorine-M as radioligand in rat cortex; how it was run: as §2
[6] = Mean plasma concentration measured 1 h following an oral dose of 30 mg/kg; type: ADME, organism-based; parameters: dose 30 mg/kg, route oral
How it was run: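 Rats dosed orally at 30 mg/kg; parent compound plasma concentration measured 1 h after dosing, reported as mean.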

CCCCOc1nsnc1C1=CCCN(C)C1
ED (1mV) (Mustela putorius furo [1]): 0.007 mg/kg
Dose (Mustela putorius furo [2]): 0.003 mg/kg
Ki [3]: 1.4 nM
ED50 (Mus musculus): 0.41 mg/kg

C=CCCCCOc1nsnc1C1=CCCN(C)C1
ED (1mV) (Mustela putorius furo [1]): 0.003 mg/kg
Dose (Mustela putorius furo [2]): 0.03 mg/kg
Ki [3]: 3 nM
ED50 (Mus musculus): 0.9 mg/kg

CN1CCC=C(c2nsnc2SCCCc2cccs2)C1
ED (1mV) (Mustela putorius furo [1]): 0.03 mg/kg
Dose (Mustela putorius furo [2]): 0.03 mg/kg
Ki [3]: 10 nM
ED50 (Mus musculus): > 10 mg/kg

FC(F)(F)CCCSc1nsnc1[C@@H]1CN2CCC[C@@H]1C2
ED (1mV) (Mustela putorius furo [1]): 0.002 mg/kg
Ki [3]: 0.33 nM
ED50 (Mus musculus): 0.35 mg/kg
ED50 (Mustela putorius furo [4]): 0.017 mg/kg

FC(F)(F)CCCSc1nsnc1C1CN2CCCC1C2 (racemic)
ED (1mV) (Mustela putorius furo [1]): 0.03 mg/kg
Ki [5]: 0.4 nM
Dose (Mustela putorius furo [2]): 0.001 mg/kg
ED50 (Mus musculus): 0.1 mg/kg

CCCCSc1nsnc1C1CN2CCCC1C2 (racemic)
ED (1mV) (Mustela putorius furo [1]): 0.001 mg/kg
Dose (Mustela putorius furo [2]): 0.001 mg/kg
Ki [3]: 0.36 nM
ED50 (Mus musculus): 0.03 mg/kg

CC(C)CCCSc1nsnc1C1CN2CCCC1C2 (racemic)
ED (1mV) (Mustela putorius furo [1]): 0.003 mg/kg
Dose (Mustela putorius furo [2]): 0.03 mg/kg
Ki [3]: 0.91 nM
ED50 (Mus musculus): 0.95 mg/kg

CN1[C@@H]2CC[C@H]1C[C@@H](OC(=O)C(CO)c1ccccc1)C2 (some centres not stated) [ATROPINE]
ED (1mV) (Mustela putorius furo [1]): >0.03 mg/kg
ED50 (Mus musculus): > 30 mg/kg
ED50 (Mustela putorius furo [4]): 0.00073 mg/kg

CN1CC[C@]23c4c5ccc(O)c4O[C@H]2[C@@H](O)C=C[C@H]3[C@H]1C5 [MORPHINE]
ED50 (Mus musculus): 0.3 mg/kg

FC(F)(F)CCSc1nsnc1[C@@H]1CN2CCC[C@@H]1C2
ED (1mV) (Mustela putorius furo [1]): 0.01 mg/kg
Dose (Mustela putorius furo [2]): 0.003 mg/kg
Ki [3]: 0.44 nM
ED50 (Mus musculus): 0.1 mg/kg

FC(F)(F)CCCSc1nsnc1[C@H]1CN2CCC[C@H]1C2
ED (1mV) (Mustela putorius furo [1]): 0.015 mg/kg
concentration at 1 h [6]: 805 ng/mL
Ki [3]: 0.42 nM
ED50 (Mus musculus): 0.1 mg/kg
ED50 (Mustela putorius furo [4]): 0.00017 mg/kg

CCCCSc1nsnc1[C@@H]1CN2CCC[C@@H]1C2
ED (1mV) (Mustela putorius furo [1]): 0.001 mg/kg
concentration at 1 h [6]: 21 ng/mL
Dose (Mustela putorius furo [2]): 0.001 mg/kg
Ki [3]: 0.45 nM
ED50 (Mus musculus): 0.19 mg/kg

CN1CCC=C(c2nsnc2SCCCc2ccccc2)C1
ED (1mV) (Mustela putorius furo [1]): 0.03 mg/kg
Dose (Mustela putorius furo [2]): 0.01 mg/kg
Ki [3]: 1 nM
ED50 (Mus musculus): > 10 mg/kg

CCCCCCSc1nccnc1C1CN2CCC1CC2 (configuration not stated)
ED (1mV) (Mustela putorius furo [1]): >0.03 mg/kg
Dose (Mustela putorius furo [2]): >0.03 mg/kg
Ki [3]: 4 nM
ED50 (Mus musculus): 2.3 mg/kg

FC(F)(F)CCCCSc1nsnc1[C@@H]1CN2CCC[C@@H]1C2
ED (1mV) (Mustela putorius furo [1]): 0.01 mg/kg
Dose (Mustela putorius furo [2]): 0.001 mg/kg
Ki [3]: 0.24 nM
ED50 (Mus musculus): 0.07 mg/kg

FC(F)(F)CCCSc1nsnc1[C@@H]1CN2CCC[C@H]1C2
ED (1mV) (Mustela putorius furo [1]): >0.03 mg/kg
Ki [3]: 25 nM
ED50 (Mus musculus): > 10 mg/kg
ED50 (Mustela putorius furo [4]): 0.0047 mg/kg

CCCCCCSc1nsnc1C1=CCCN(CC)C1
ED (1mV) (Mustela putorius furo [1]): >0.03 mg/kg
Dose (Mustela putorius furo [2]): >0.03 mg/kg
Ki [3]: 18 nM
ED50 (Mus musculus): > 10 mg/kg

FC(F)(F)CCCSc1nsnc1[C@H]1CN2CCC[C@@H]1C2
ED (1mV) (Mustela putorius furo [1]): >0.03 mg/kg
Ki [3]: 9.6 nM
ED50 (Mus musculus): 1.8 mg/kg
ED50 (Mustela putorius furo [4]): 0.0053 mg/kg

CCCCSc1nsnc1C1CN2CCC1CC2 (configuration not stated) [VEDACLIDINE]
ED (1mV) (Mustela putorius furo [1]): 0.01 mg/kg
Dose (Mustela putorius furo [2]): 0.003 mg/kg
Ki [3]: 0.4 nM
ED50 (Mus musculus): 0.19 mg/kg

CCCCSc1nsnc1C1=CCCNC1
ED (1mV) (Mustela putorius furo [1]): 0.03 mg/kg
Dose (Mustela putorius furo [2]): 0.03 mg/kg
Ki [3]: 3.5 nM
ED50 (Mus musculus): 0.14 mg/kg

CCCCSc1nccnc1C1CN2CCC1CC2 (configuration not stated)
ED (1mV) (Mustela putorius furo [1]): 0.03 mg/kg
Dose (Mustela putorius furo [2]): 0.003 mg/kg
Ki [3]: 0.5 nM
ED50 (Mus musculus): 3.2 mg/kg
